Results as given in ChEMBL document CHEMBL1150398, “Design and synthesis of 7-alkoxy-4-heteroarylamino-3-quinolinecarbonitriles as dual inhibitors of c-Src kinase and nitric oxide synthase” (Bioorg Med Chem, 2008).
Values belong to the molecule of their own block, whether it stands above or below them.

Key:
[1] = molecular target: T1, Nitric oxide synthase, inducible (Mus musculus, UniProt P29477); experiment: Inhibition of inducible nitric oxide synthetase in LPS-stimulated mouse ANA1 macrophages
T1 sequence (P29477 whole entry): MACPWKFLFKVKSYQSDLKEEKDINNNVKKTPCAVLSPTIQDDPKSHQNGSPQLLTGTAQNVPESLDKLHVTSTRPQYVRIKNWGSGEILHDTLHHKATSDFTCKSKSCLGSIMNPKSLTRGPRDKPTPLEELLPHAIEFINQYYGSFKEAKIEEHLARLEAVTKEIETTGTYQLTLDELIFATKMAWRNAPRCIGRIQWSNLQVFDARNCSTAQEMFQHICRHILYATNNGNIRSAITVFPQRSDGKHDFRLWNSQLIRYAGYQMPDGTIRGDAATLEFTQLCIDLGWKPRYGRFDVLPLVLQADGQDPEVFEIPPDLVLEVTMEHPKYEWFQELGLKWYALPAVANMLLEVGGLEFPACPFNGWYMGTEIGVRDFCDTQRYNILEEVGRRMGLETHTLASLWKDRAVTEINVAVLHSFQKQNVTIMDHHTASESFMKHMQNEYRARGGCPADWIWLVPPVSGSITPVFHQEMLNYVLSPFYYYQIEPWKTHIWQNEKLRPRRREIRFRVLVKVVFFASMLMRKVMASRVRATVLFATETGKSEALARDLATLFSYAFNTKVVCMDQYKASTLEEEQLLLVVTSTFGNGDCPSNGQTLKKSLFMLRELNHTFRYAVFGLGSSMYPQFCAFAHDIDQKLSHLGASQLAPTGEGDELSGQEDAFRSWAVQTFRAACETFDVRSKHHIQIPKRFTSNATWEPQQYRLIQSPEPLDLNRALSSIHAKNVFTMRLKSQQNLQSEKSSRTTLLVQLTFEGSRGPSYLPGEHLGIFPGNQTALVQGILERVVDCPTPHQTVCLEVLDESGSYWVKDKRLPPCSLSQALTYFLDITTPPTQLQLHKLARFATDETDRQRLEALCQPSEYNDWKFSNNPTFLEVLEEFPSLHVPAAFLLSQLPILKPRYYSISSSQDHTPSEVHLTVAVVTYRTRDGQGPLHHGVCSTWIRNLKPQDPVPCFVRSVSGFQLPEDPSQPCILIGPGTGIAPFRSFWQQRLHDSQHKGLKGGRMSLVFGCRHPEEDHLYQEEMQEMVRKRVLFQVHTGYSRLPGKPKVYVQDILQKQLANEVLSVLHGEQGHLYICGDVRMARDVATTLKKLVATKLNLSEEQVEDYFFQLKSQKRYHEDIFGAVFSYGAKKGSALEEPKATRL
In short: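 ANA-1 macrophages grown in DMEM with 10% heat-inactivated FBS and 2 mM L-glutamine, 37 °C, 5% CO₂, 10⁵ cells/mL prepared the day before. Cells stimulated with LPS for 24 h, collected, then given assay buffer, L-arginine substrate and DAF-FM DA tracer. Reaction started with 0.1 mM NADPH, 37 °C 30 min, washed, fluorescence read. Triplicate, mean of three.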

[2] = molecular target: T2, Proto-oncogene tyrosine-protein kinase Src (Homo sapiens, UniProt P12931); experiment: Inhibition of human recombinant cSrc by ELISA
T2 sequence (P12931 2-536 limits assumed): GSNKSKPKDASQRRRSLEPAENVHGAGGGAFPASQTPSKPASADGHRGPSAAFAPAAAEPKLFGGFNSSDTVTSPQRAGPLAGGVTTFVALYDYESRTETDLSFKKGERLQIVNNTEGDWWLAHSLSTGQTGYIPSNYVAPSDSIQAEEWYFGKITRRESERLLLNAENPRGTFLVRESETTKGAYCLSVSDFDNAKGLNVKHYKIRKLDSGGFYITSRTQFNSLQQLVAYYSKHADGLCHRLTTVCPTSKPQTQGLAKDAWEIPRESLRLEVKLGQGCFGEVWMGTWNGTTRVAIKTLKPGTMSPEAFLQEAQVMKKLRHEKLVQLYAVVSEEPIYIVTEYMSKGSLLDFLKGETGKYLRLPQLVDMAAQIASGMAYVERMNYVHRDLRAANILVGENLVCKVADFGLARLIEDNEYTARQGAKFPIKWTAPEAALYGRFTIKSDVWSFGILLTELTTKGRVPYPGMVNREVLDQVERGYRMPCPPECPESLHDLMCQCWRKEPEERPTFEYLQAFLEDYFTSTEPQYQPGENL

[3] = molecular target: T2, Proto-oncogene tyrosine-protein kinase Src; experiment: Inhibition of human recombinant cSrc by fluorescence polarization assay
HepG2 = experiment: Antiproliferative activity against human HepG2 cells after 48 hrs by sulforhodamine B assay; format: functional, cell-based; conditions: HepG2, 48 h; for CC50: read-out: LC50 (the source's name)
In short: (§1)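 SRB assay: cells plated in 96-well plates, mostly at 20,000 cells/well, pre-incubated 24 h without drug. Compounds added in 10-fold dilutions from highest soluble concentration, 48 h further incubation. Cells fixed in situ, washed, dried, SRB stained; proliferation inhibition from change in total optical density after 48 h treatment.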

HT-29 = experiment: Antiproliferative activity against human HT29 cells after 48 hrs by sulforhodamine B assay; format: functional, cell-based; conditions: HT-29, 48 h; for CC50: read-out: LC50 (the source's name); in short: as §1

Compound: Cc1cc2c(Nc3nc4ccccc4s3)c(C#N)cnc2cc1OCCCN1CCOCC1
IC50 [1]: 139 µM

Compound: Cc1cc2c(Nc3nc4ccccc4s3)c(C#N)cnc2cc1OCCCN1CCCCC1
IC50 [1]: 412 µM

Compound: COc1cc2c(Nc3nc4ccc(OC(F)(F)F)cc4s3)c(C#N)cnc2cc1OCCCN1CCN(C)CC1
IC50 [1]: 65.6 µM

Compound: COc1cc2c(Nc3nc4ccccc4s3)c(C#N)cnc2cc1OCCN1CCOCC1
IC50 [1]: 26.7 µM
IC50 [2]: > 1 µM

Compound: COc1cc2c(Nc3nc4ccccc4s3)c(C#N)cnc2cc1OCCCN1CCN(C)CC1
IC50 [1]: 98 µM

Compound: COc1cc2c(Nc3nc4ccccc4s3)c(C#N)cnc2cc1OCCN1CCCCC1
IC50 [1]: 44.8 µM

Compound: Cc1cc2c(Nc3ccccn3)c(C#N)cnc2cc1OCCCN1CCN(C)CC1
IC50 [1]: 18.6 µM

Compound: Cc1ccc2nc(Nc3c(C#N)cnc4cc(OCCCN5CCCCC5)c(C)cc34)sc2c1
IC50 [1]: 313 µM
GI50 (HepG2): 4.85 µM
IC50 (HepG2): 7.61 µM
TGI (HepG2): 9.25 µM
CC50 (HepG2): > 10 µM
GI50 (HT-29): 5.59 µM
IC50 (HT-29): 6.58 µM
TGI (HT-29): > 10 µM
CC50 (HT-29): > 10 µM

Compound: COc1cc(Nc2c(C#N)cnc3cc(OCCCN4CCN(C)CC4)c(OC)cc23)c(Cl)cc1Cl [BOSUTINIB]
GI50 (HepG2): 1.15 µM
IC50 (HepG2): 3.91 µM
TGI (HepG2): 7.66 µM
CC50 (HepG2): > 10 µM
GI50 (HT-29): 1.17 µM
IC50 (HT-29): 3.87 µM
TGI (HT-29): 6.5 µM
CC50 (HT-29): > 10 µM

Compound: N=C(N)NOCC[C@H](N)C(=O)O [CANAVANINE]
IC50 [1]: 60 µM

Other lines, results leading:

IC50 [1]: 12.7 µM
Compound: Cc1ccc2nc(Nc3c(C#N)cnc4cc(OCCCN5CCN(C)CC5)c(C)cc34)sc2c1

IC50 [1]: 2.18 µM
Compound: COc1cc2c(Nc3nc4ccccc4s3)c(C#N)cnc2cc1OCCN1CCN(C)CC1

IC50 [1]: 16.3 µM
Compound: Cc1cc2c(Nc3nc4ccc(OC(F)(F)F)cc4s3)c(C#N)cnc2cc1OCCCN1CCN(C)CC1

IC50 [1]: 15.5 µM
IC50 [3]: > 1 µM
Compound: Cc1cc2c(Nc3nc4ccccc4[nH]3)c(C#N)cnc2cc1OCCCN1CCN(C)CC1

IC50 [1]: 18.1 µM
Compound: COc1cc2c(Nc3nc4ccccc4[nH]3)c(C#N)cnc2cc1OCCCN1CCN(C)CC1

IC50 [1]: 18 µM
Compound: Nc1nccs1 [AMINOTHIAZOLE]
